Assay results: publication PMC4220649 (Blood Cancer Journal, 2014)
Where “and” joins values, the source holds several entries; their conditions need not be identical. Identical values can stand only once.

Molecular target: 20S proteasome (Homo sapiens, UniProt P28074)
Assay: Whole blood 20S proteasome activity
Assay type: in vivo
Settings: for Emax / Time to Emax: whole blood 20S; for Maximal 20S proteasome inhibition / Time of maximal 20S proteasome inhibition after administration: whole blood, MTD 2.34 mg/m^2
In short: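 Whole blood was sampled after IV bolus dosing (0.125–3.11 mg/m2) on cycle 1 days 1 and 15. 20S proteasome activity was measured by fluorogenic assay.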

[1] = day 1, IV 0.125 mg/m^2, n=1, individual value
[2] = day 1, IV 0.25 mg/m^2, n=1, individual value
[3] = day 1, IV 0.5 mg/m^2, n=1, individual value
[4] = day 1, IV 1 mg/m^2, n=1, individual value
[5] = day 15, IV 0.25 mg/m^2, n=1, individual value
[6] = day 15, IV 0.5 mg/m^2, n=1, individual value
[7] = day 15, IV 1 mg/m^2, n=1, individual value
[8] = day 15, IV 3.11 mg/m^2, n=2, individual values

Compound: CC(C)C[C@H](NC(=O)CNC(=O)c1cc(Cl)ccc1Cl)B(O)O [ixazomib]
- Dose dependence of maximal whole blood 20S proteasome inhibition (0.125–3.11 mg/m^2): dose-dependent increase
- AUE0–168 h (area under 20S inhibition vs time curve, day 1, IV 1.4 mg/m^2, n=3, mean (±s.d.)): 2000 (±1160) % inhibition/h
- Emax [1]: 5.15 % inhibition
- Time to Emax [1]: 0.25 h
- Emax [2]: 18.5 % inhibition
- Time to Emax [2]: 0.083 h
- Emax [3]: 33.2 % inhibition
- Time to Emax [3]: 0.1 h
- Emax [4]: 50.5 % inhibition
- Time to Emax [4]: 0.083 h
- Emax (day 1, IV 1.4 mg/m^2, n=3, mean (±s.d.)): 66.3 (±14.8) % inhibition
- Time to Emax (day 1, IV 1.4 mg/m^2, n=3, median (range)): 0.117 (0.1–0.133) h
- Emax (day 1, IV 1.76 mg/m^2, n=7, mean (±s.d.)): 72.2 (±8.1) % inhibition
- Time to Emax (day 1, IV 1.76 mg/m^2, n=7, median (range)): 0.083 (0.083–0.1) h
- Emax (day 1, IV 2.34 mg/m^2, n=5, mean (±s.d.)): 81.9 (±3.2) % inhibition
- Time to Emax (day 1, IV 2.34 mg/m^2, n=5, median (range)): 0.083 (0.083–0.25) h
- Emax (day 1, IV 3.11 mg/m^2, n=4, mean (±s.d.)): 80.2 (±3.6) % inhibition
- Time to Emax (day 1, IV 3.11 mg/m^2, n=4, median (range)): 0.109 (0.083–0.533) h
- Emax [5]: 64.3 % inhibition
- Time to Emax [5]: 0.1 h
- Emax [6]: 19.2 % inhibition
- Time to Emax [6]: 0.1 h
- Emax [7]: 44.4 % inhibition
- Time to Emax [7]: 0.083 h
- Emax (day 15, IV 1.4 mg/m^2, n=3, mean (±s.d.)): 69.8 (±10.6) % inhibition
- Time to Emax (day 15, IV 1.4 mg/m^2, n=3, median (range)): 0.083 (0.083–0.083) h
- Emax (day 15, IV 1.76 mg/m^2, n=3, mean (±s.d.)): 74.8 (±4.5) % inhibition
- Time to Emax (day 15, IV 1.76 mg/m^2, n=3, median (range)): 0.083 (0.033–0.083) h
- Emax (day 15, IV 2.34 mg/m^2, n=4, mean (±s.d.)): 79.6 (±4.9) % inhibition
- Time to Emax (day 15, IV 2.34 mg/m^2, n=4, median (range)): 0.167 (0.083–0.25) h
- Emax [8]: 82.3 % inhibition and 85 % inhibition
- Time to Emax [8]: 0.083 h and 0.117 h
- Maximal 20S proteasome inhibition (day 1): 82%
- Time of maximal 20S proteasome inhibition after administration (day 1): 5 min
- Maximal 20S proteasome inhibition (day 15): 80%
- Time of maximal 20S proteasome inhibition after administration (day 15): 10 min
